Bioassay records: PubChem, several laboratories
hERG protect: hERG rescue from dofetilide block, primary screen, cell-based, CHO-hERG, FluxOR thallium flux, dofetilide IC70 | Voltage-gated inwardly rectifying potassium channel KCNH2 (Homo sapiens), Q12809 | dofetilide IC70 present | activation (rescue from dofetilide block), less the hit threshold, % at 10 µM | 0.51% of 310,000 active;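 active means activation above the mean of controls blocked by dofetilide plus 5 SD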;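 further: thallium influx through hERG after potassium depolarization seen as dye fluorescence rise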
KCNQ1 inh: inhibitors of human KCNQ1 channel, primary screen, cell-based, thallium flux, high-throughput; Potassium voltage-gated channel subfamily KQT member 1 (Homo sapiens), P51787; CHO-K1 KCNQ1, FluxOR thallium flux fluorescence; hits give high values; B-score at 10 µM; 1.3% of 310,000 active; AID 2642, 2010;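 active means compounds whose thallium flux B-score, printed positive for inhibition, exceeds three library SD while starting fluorescence stays within three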;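 further: channel opened by potassium depolarization with thallium stimulus after 20 min compound exposure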
KCNQ1 act: potentiators or activators of KCNQ1 channel, primary screen, cell-based, thallium flux, high-throughput; Potassium voltage-gated channel subfamily KQT member 1 (Homo sapiens), P51787; CHO-K1 KCNQ1, thallium flux FluxOR fluorescence; hits give high values; B-score at 10 µM; 0.35% of 310,000 active;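 active means fluorescence ratio B-score, a plate-corrected score, at least three library SD, with initial intensity B-score within 5 SD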
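Medium – assay buffer, equal DMSO in all wells · Material – CHO-K1 cell line with stable KCNQ1 potassium channel expression · Signal – kinetic FluxOR thallium fluorescence, 10-s 1-Hz baseline, 110-s post-stimulus read · Compound – single concentration per compound, DMSO matched to controls · Schedule – 37 °C overnight plating, 90-min dark dye load, 20-min compound pretreatment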
KCNK3 inh: human KCNK3 channel inhibitors, primary screen, CHO cells, FluxOR thallium flux, B-score; B-score at 10 µM; Potassium channel subfamily K member 3 (Homo sapiens), O14649; FluxOR fluorescence; hits give low values; 0.84% of 340,000 active; AID 602410, 2012;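 active means B-score under library mean minus 4 SD, starting fluorescence ratio at most library mean plus 5 SD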;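 further: more negative B-score means stronger inhibition of thallium flux through KCNK3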
PHOSPHO1 block: PubChem AID 1565 | Phosphoethanolamine/phosphocholine phosphatase (Homo sapiens), Q8TCT1 | recombinant PHOSPHO1, absorbance phosphatase assay | inhibition, % at 13.3 µM | 1.1% of 290,000 active; in the data active means inhibition above about 60%
Target sequence (Q8TCT1 whole entry, looked up): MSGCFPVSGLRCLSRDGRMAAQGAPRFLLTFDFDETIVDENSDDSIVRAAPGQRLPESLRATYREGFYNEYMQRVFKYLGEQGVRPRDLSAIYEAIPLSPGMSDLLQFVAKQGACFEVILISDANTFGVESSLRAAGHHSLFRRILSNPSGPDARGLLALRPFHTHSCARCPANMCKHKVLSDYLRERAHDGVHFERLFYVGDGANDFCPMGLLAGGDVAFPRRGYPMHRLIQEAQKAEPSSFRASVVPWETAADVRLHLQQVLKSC
KCNK9 block: KCNK9 potassium channel inhibitors, primary screen, HEK293 cells, thallium flux. Potassium channel subfamily K member 9 (Homo sapiens), Q9NPC2. FluxOR thallium flux fluorescence; hits give low values. B-score at 10 µM. 1.2% of 310,000 active. AID 488922, 2010;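 active means ratio B-score over 3 SD below the library mean, with starting fluorescence within 5 SD of its mean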;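 further: negative B-score means less thallium flux so channel inhibition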
Target sequence (Q9NPC2 whole entry, looked up): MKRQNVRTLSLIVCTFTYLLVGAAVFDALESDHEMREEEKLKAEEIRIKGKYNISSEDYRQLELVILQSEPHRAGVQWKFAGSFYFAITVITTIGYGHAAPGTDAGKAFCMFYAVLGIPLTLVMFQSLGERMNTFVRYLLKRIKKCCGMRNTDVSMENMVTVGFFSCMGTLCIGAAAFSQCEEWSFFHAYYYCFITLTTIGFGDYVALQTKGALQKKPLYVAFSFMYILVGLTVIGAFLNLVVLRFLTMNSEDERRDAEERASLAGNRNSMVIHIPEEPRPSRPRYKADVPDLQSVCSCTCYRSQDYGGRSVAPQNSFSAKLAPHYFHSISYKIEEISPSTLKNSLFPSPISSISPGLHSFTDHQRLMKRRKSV
KCNK9 block conf: KCNK9 potassium channel inhibitors, confirmation, HEK293 cells, thallium flux, duplicate. FluxOR thallium flux fluorescence. 43% of 4,900 active. inhibition, % at 10 µM. shares compounds with KCNK9 block;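 active means thallium signal inhibited by more than 5 SD of the compound-free buffer control wells, on both duplicate plates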;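 further: 0% = assay buffer control wells without compound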
Kir2-1 spec: mouse Kir2.1 channel inhibition, confirmation, selectivity assay for KCNK9 modulator project, cell-based, HEK293, thallium flux. Kir2.1 cells, FluxOR thallium flux fluorescence. inhibition, % at 10 µM. 4% of 4,900 active. shares compounds with KCNK9 block. AID 492993, 2010;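 active means thallium signal drop more than 5 SD beyond the mean of the no-compound control wells, seen in both duplicate plates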;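 further: signal is fluorescence rise after thallium addition divided by baseline fluorescence; plate controls were assay buffer only for no effect and full block by chlorpromazine control for full effect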
KCNK9 uninduced: thallium flux in non-induced HEK293 cells, confirmation, counter-screen for KCNK9 inhibitor project, cell-based, second counter screen, non-induced KCNK9-HEK293; inhibition, % at 10 µM; shares compounds with KCNK9 block; 40% of 4,900 active; FluxOR thallium flux;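 active means thallium signal drop beyond 5 SD of the untreated control mean, on both duplicate plates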;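 further: plate controls were buffer only IC0 wells for no effect and SID17386958 at its maximal inhibitory level for full effect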
* hit, by the source's call; i = inactive; / = not tested or not shown. Most compounds without a hit are left out; they make up all but 4% or so of the library.

SMILES	hERG protect	KCNQ1 inh	KCNQ1 act	KCNK3 inh	PHOSPHO1 block	KCNK9 block	KCNK9 block conf	Kir2-1 spec	KCNK9 uninduced
CCCCN(Cc1ccccc1)S(=O)(=O)c1cc(Br)cc2c1N(C(C)=O)C(C)C2 (configuration not stated)	-16.4	i	i	i	-1.3	-15.5*	i	i	54.0%*
CCN(c1ccccc1)S(=O)(=O)c1ccc(C(=O)Nc2cccc(C)n2)cc1	/	/	/	i	/	/	/	/	/
CCn1c(SCC(=O)Nc2nc(-c3ccccc3)cs2)nnc1-c1ccccc1	-13.0	i	i	i	22.6	i	/	/	/
CCOc1ccc(C(=O)/C=C/c2cn(CN3CCN(C)CC3)c3ccccc23)cc1	/	/	/	i	8.1	/	/	/	/
O=C(O)c1ccc(-c2nc(-c3ccc(Cl)c(Cl)c3)cs2)cc1	-1.8	i	i	i	-15.2	i	i	i	i
COc1cccc(C(=O)/C=C/c2ccc(N3CCCCC3)c([N+](=O)[O-])c2)c1	-11.4	i	i	i	-15.9	-8.26*	35.5%*	i	35.0%*
Cc1c(N2C(=O)/C(=C\c3cccc4ccccc34)SC2=S)c(=O)n(-c2ccccc2)n1C	-6.0	i	i	-9.4*	-13.8	i	i	i	i
Cc1nc(-c2ccncc2)nc(NCCNc2ncccc2C(F)(F)F)c1Cl	-3.6	i	i	i	12.3	i	/	/	/
COCCn1c(C)cc(C(=O)COC(=O)c2c(C)nn(Cc3ccccc3)c2C)c1C	-6.3	i	i	i	-4.1	i	i	i	i
O=C(Nc1ccc(-c2nnc3n2CCCCC3)cc1)c1cc2ccccc2o1	-25.7	i	i	i	-26.2	i	/	/	/
NC1=C(Cl)C(=O)c2ccccc2C1=O	/	/	/	i	/	/	/	/	/
Cc1ccc(NC(=O)c2cc(C)n(-c3ccccc3)c2C)cc1	-12.6	i	i	i	-11.2	i	i	i	i
Cc1ccc(C(=O)N/C(=C\c2ccc(-c3ccc(Cl)cc3)o2)C(=O)NCCCN(C)C)cc1	-22.6	i	i	i	52.1	i	/	/	/
FC(F)(F)c1ccc(Oc2ccccc2Cl)nc1	-6.0	i	i	i	37.0	i	/	/	/
COc1ccc([N+](=O)[O-])cc1N(CC(O)CN1CCCCC1)S(=O)(=O)c1ccc(C)cc1 (configuration not stated)	-2.7	i	i	i	-5.7	i	/	/	/
CCCN(CC1CC1)C(=O)CSc1nnc(-c2ccco2)n1N	-0.8	i	i	/	5.4	i	/	/	/
CCCN(C(=O)CSc1cc(-c2ccccc2)c2ccc(OC)cc2n1)C1CCS(=O)(=O)C1 (configuration not stated)	-4.6	i	i	i	-18.9	-8.38*	48.0%*	i	28.5%*
CC(C)[C@H](NC(=O)OC(C)(C)C)C(=O)NCC1CCC(C(=O)N[C@@H](Cc2ccccc2)C(=O)O)CC1 (some centres not stated)	-2.6	i	i	i	27.0	i	/	/	/
O=C(c1ccc2nc(N3CCOCC3)sc2c1)N1CCC(Cc2ccccc2)CC1	-13.5	i	i	i	-11.5	i	i	i	i
CCn1c(C)c(C(C)=O)c(N2CCN(C(c3ccccc3)c3ccccc3)CC2)nc1=S	-18.4	i	i	i	46.6	-9.06*	i	i	i
CC(Cc1cccs1)NC(=S)Nc1ccc(Cl)c(Cl)c1 (configuration not stated)	-6.1	i	i	i	-4.9	i	/	/	/
CCOC(=O)c1c(C)[nH]c(C(=O)OC)c1CCC(=O)OC	-6.2	i	i	i	-13.2	i	/	/	/
c1ccc(COc2cccc(CN3CCN(c4ccccn4)CC3)c2)cc1	-20.4	i	i	i	-36.1	-9.07*	35.0%*	i	27.0%*
Clc1ccc(-c2csc3ncnc(N4CCc5ccccc5C4)c23)cc1	-14.3	i	i	i	2.5	-10.5*	45.0%*	i	40.5%*
Cc1c(C(=O)Nc2ccc(-c3nnc4n3CCCCC4)cc2)oc2c1ccc1ccccc12	-7.7	i	i	i	-4.5	-12.1*	i	i	29.5%*
SMILES	hERG protect	KCNQ1 inh	KCNQ1 act	KCNK3 inh	PHOSPHO1 block	KCNK9 block	KCNK9 block conf	Kir2-1 spec	KCNK9 uninduced
CC(NC(=O)Cn1nc(C(F)(F)F)c2c1CCC2)c1ccccc1 (configuration not stated)	-4.3	i	i	i	-1.4	i	i	i	30.5%*
Fc1ccc(/C=C/c2nnc(-c3cccs3)o2)cc1	-3.5	i	i	i	2.1	-8.68*	33.0%*	i	i
O=C(COc1ccccc1)NS(=O)(=O)c1ccc(Cl)cc1	-8.4	i	i	i	25.0	i	/	/	/
Cc1cccc(-c2noc(CN(C(=O)C34CC5CC(CC(C5)C3)C4)C(C)C)n2)c1	-2.3	i	i	i	-6.1	i	i	i	i
Cc1ccc(NC(=O)NCc2ccccn2)cc1Cl	-3.7	i	i	i	52.8	i	/	/	/
OC(COC(c1ccc(Cl)cc1)c1ccc(Cl)cc1)CN1CCc2ccccc2C1 (configuration not stated)	-22.9	i	i	i	7.2	-15.7*	57.5%*	i	38.0%*
Cc1sc2nc(SCc3nc4ccccc4[nH]3)n(Cc3ccco3)c(=O)c2c1C	-8.8	i	i	i	-39.9	-8.25*	26.5%*	i	31.5%*
N#Cc1c(Nc2ccc(Cl)cc2)s[nH]c1=O	-8.4	i	i	i	-87.5	i	i	i	i
COc1ccc(CN2CCN(S(=O)(=O)c3ccc(C)cc3)CC2)cc1Br	-12.2	i	i	i	13.9	i	i	i	i
COc1ccc(NC(=O)C2C3C=CC(C3)C2C(=O)O)cc1 (configuration not stated)	-6.8	i	i	i	24.0	i	/	/	/
